Results reported in ChEMBL document CHEMBL5674880 (PLoS One, 2018).
Blank lines part the entries; values can stand above or below the compound they belong to.

How the values were obtained:
Assay type in all cases: functional, cell-based
ASPC1 = test: Antiproliferative activity against human ASPC1 cells after 10 days; settings: ASPC1, 240 h
Method in brief: (§1)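 Tested as part of a 240-line cancer cell panel (Eurofins Oncopanel); all lines were mycoplasma-negative and STR-verified. Cells were exposed to a compound concentration series in 2D culture for 10 days. The highest concentration was 10 μM or 25 μM, depending on the inhibitor. Antiproliferative IC50 was derived from the mean of three biological replicates.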

BeWo = test: Antiproliferative activity against human BeWo cells after 10 days; settings: 240 h; method in brief: as §1
BPH-1 = test: Antiproliferative activity against human BPH-1 cells after 10 days; settings: BPH-1, 240 h; method in brief: as §1
[1] = Antiproliferative activity against human C32TG cells after 10 days; settings: 240 h; method in brief: as §1
[2] = Antiproliferative activity against human C4-1 cells after 10 days; settings: C4-1, 240 h; method in brief: as §1
CGTH-W-1 = test: Antiproliferative activity against human CGTH-W-1 cells after 10 days; settings: CGTH-W-1, 240 h; method in brief: as §1
CHP-212 = test: Antiproliferative activity against human CHP-212 cells after 10 days; settings: CHP-212, 240 h; method in brief: as §1
COR-L105 = test: Antiproliferative activity against human COR-L105 cells after 10 days; settings: COR-L105, 240 h
Method in brief: (§2)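 10-day 2D proliferation screen of a broad cancer cell panel (about 240 lines, Eurofins Oncopanel). All lines were mycoplasma negative and STR verified. Compounds were dosed up to a top concentration of 10 μM or 25 μM, depending on the inhibitor. Anti-proliferative IC50 values are the average of three biological replicates.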

DB = test: Antiproliferative activity against human DB cells after 10 days; settings: 240 h; method in brief: as §2
DU-145 = test: Antiproliferative activity against human DU-145 cells after 10 days; settings: DU-145, 240 h; method in brief: as §2
G-402 = test: Antiproliferative activity against human G-402 cells after 10 days; settings: G-402, 240 h; method in brief: as §2
HCT-8 = test: Antiproliferative activity against human HCT-8 cells after 10 days; settings: HCT-8, 240 h; method in brief: as §2
HOS = test: Antiproliferative activity against human HOS cells after 10 days; settings: 240 h; method in brief: as §2
Hs746T = test: Antiproliferative activity against human Hs746T cells after 10 days; settings: 240 h; method in brief: as §2
HT1197 = test: Antiproliferative activity against human HT1197 cells after 10 days; settings: HT1197, 240 h
Method in brief: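 Cell lines run in the Eurofins Oncopanel broad cancer panel, all mycoplasma-negative and STR-verified. Cells were exposed to a compound concentration series in a 10-day proliferation assay, and an anti-proliferative IC50 was derived. Values are the mean of three biological replicates.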

L-428 = test: Antiproliferative activity against human L-428 cells after 10 days; settings: L-428, 240 h
Method in brief: (§3)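 Broad cancer cell line panel (Eurofins Oncopanel, about 240 lines; mycoplasma negative, STR verified) grown in 2D culture and exposed to compound in a 10-day proliferation assay. The top concentration was 10 μM for the SMYD2 inhibitor series and 25 μM for the SMYD3 inhibitor. The proliferative IC50 is taken from concentration-response data, each value the mean of three biological replicates.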

MC-IXC = test: Antiproliferative activity against human MC-IXC cells after 10 days; settings: 240 h; method in brief: as §3
MeWo = test: Antiproliferative activity against human MeWo cells after 10 days; settings: 240 h; method in brief: as §3
MG-63 = test: Antiproliferative activity against human MG-63 cells after 10 days; settings: MG-63, 240 h; method in brief: as §3
MOLT-16 = test: Antiproliferative activity against human MOLT-16 cells after 10 days; settings: MOLT-16, 240 h; method in brief: as §3
NCI-H292 = test: Antiproliferative activity against human NCI-H292 cells after 10 days; settings: NCI-H292, 240 h; method in brief: as §3
NCI-H747 = test: Antiproliferative activity against human NCI-H747 cells after 10 days; settings: NCI-H747, 240 h; method in brief: as §3
[3] = Antiproliferative activity against human OE21 cells after 10 days; settings: OE21, 240 h; method in brief: as §3
RL95-2 = test: Antiproliferative activity against human RL95-2 cells after 10 days; settings: RL95-2, 240 h
SAOS-2 = test: Antiproliferative activity against human SAOS-2 cells after 10 days; settings: SAOS-2, 240 h
SCC-25 = test: Antiproliferative activity against human SCC-25 cells after 10 days; settings: SCC-25, 240 h
SK-LMS-1 = test: Antiproliferative activity against human SK-LMS-1 cells after 10 days; settings: SK-LMS-1, 240 h
SNB-19 = test: Antiproliferative activity against human SNB-19 cells after 10 days; settings: SNB-19, 240 h
SW872 = test: Antiproliferative activity against human SW872 cells after 10 days; settings: SW872, 240 h
SW982 = test: Antiproliferative activity against human SW982 cells after 10 days; settings: SW982, 240 h
WiDr = test: Antiproliferative activity against human WiDr cells after 10 days; settings: 240 h
C32 = test: Antiproliferative activity against human C32 cells after 10 days; settings: C32, 240 h
C-4-II = test: Antiproliferative activity against human C-4-II cells after 10 days; settings: 240 h
CCRF-CEM = test: Antiproliferative activity against human CCRF-CEM cells after 10 days; settings: 240 h
COLO-829 = test: Antiproliferative activity against human COLO-829 cells after 10 days; settings: COLO-829, 240 h
DBTRG-05MG = test: Antiproliferative activity against human DBTRG-05MG cells after 10 days; settings: 240 h
Detroit 562 = test: Antiproliferative activity against human Detroit 562 cells after 10 days; settings: Detroit 562, 240 h
H4 = test: Antiproliferative activity against human H4 cells after 10 days; settings: H4, 240 h
HLE = test: Antiproliferative activity against human HLE cells after 10 days; settings: 240 h
MDA-MB-468 = test: Antiproliferative activity against human MDA-MB-468 cells after 10 days; settings: MDA-MB-468, 240 h
MX1 = test: Antiproliferative activity against human MX1 cells after 10 days; settings: MX1, 240 h
NCI-H460 = test: Antiproliferative activity against human NCI-H460 cells after 10 days; settings: NCI-H460, 240 h
SK-MEL-28 = test: Antiproliferative activity against human SK-MEL-28 cells after 10 days; settings: SK-MEL-28, 240 h
SK-N-AS = test: Antiproliferative activity against human SK-N-AS cells after 10 days; settings: 240 h
SR = test: Antiproliferative activity against human SR cells after 10 days; settings: 240 h

IC50 (ASPC1): 3.01 µM | IC50 (DU-145): 4.13 µM | IC50 (HCT-8): 2520 nM | IC50 (MOLT-16): 1110 nM | IC50 (NCI-H292): 2690 nM | IC50 (NCI-H747): 2320 nM | IC50 (SK-LMS-1): 2410 nM | IC50 (SW872): 2530 nM | IC50 (SW982): 5.79 µM
Structure (SMILES): Cc1cn(CCN2CCN(c3ccccc3-c3cc(C#N)cc(C(=O)NCCCN4CCCC4)c3)CC2)c2ccccc12
IC50 (BeWo): 2880 nM | IC50 (BPH-1): 3.49 µM | IC50 [1]: 2360 nM | IC50 [2]: 2060 nM | IC50 (CGTH-W-1): 2870 nM | IC50 (CHP-212): 2100 nM | IC50 (COR-L105): 1110 nM | IC50 (DB): 1170 nM | IC50 (G-402): 2190 nM | IC50 (HOS): 2130 nM | IC50 (Hs746T): 4.29 µM | IC50 (HT1197): 1560 nM | IC50 (L-428): 1490 nM | IC50 (MC-IXC): 1920 nM | IC50 (MeWo): 1980 nM | IC50 (MG-63): 6.12 µM | IC50 [3]: 1060 nM | IC50 (RL95-2): 1290 nM | IC50 (SAOS-2): 3.03 µM | IC50 (SCC-25): 2520 nM | IC50 (SNB-19): 2520 nM | IC50 (WiDr): 838 nM

IC50 (ASPC1): > 10 µM | IC50 (CCRF-CEM): > 10 µM | IC50 (COLO-829): 5.73 µM | IC50 (DU-145): > 10 µM | IC50 (HCT-8): > 10000 nM | IC50 (MDA-MB-468): > 10 µM | IC50 (MOLT-16): > 10000 nM | IC50 (NCI-H292): > 10000 nM | IC50 (NCI-H460): > 10 µM | IC50 (NCI-H747): > 10000 nM | IC50 (SK-LMS-1): > 10000 nM | IC50 (SK-MEL-28): > 10 µM | IC50 (SK-N-AS): > 10 µM | IC50 (SW872): > 10000 nM | IC50 (SW982): > 10 µM
Structure (SMILES): O=C(NC1CN(Cc2cnn(Cc3ccccc3)c2)C1)c1cn(C2CC2)nn1
IC50 (BeWo): > 10000 nM | IC50 (BPH-1): > 10 µM | IC50 (C32): > 10 µM | IC50 [1]: > 10000 nM | IC50 [2]: > 10000 nM | IC50 (C-4-II): > 10 µM | IC50 (CGTH-W-1): > 10000 nM | IC50 (CHP-212): > 10000 nM | IC50 (COR-L105): > 10000 nM | IC50 (DB): 663 nM | IC50 (DBTRG-05MG): > 10 µM | IC50 (Detroit 562): > 10 µM | IC50 (G-402): > 10000 nM | IC50 (H4): > 10 µM | IC50 (HLE): > 10 µM | IC50 (HOS): > 10000 nM | IC50 (Hs746T): > 10 µM | IC50 (HT1197): > 10000 nM | IC50 (L-428): 2610 nM | IC50 (MC-IXC): > 10000 nM | IC50 (MeWo): > 10000 nM | IC50 (MG-63): > 10 µM | IC50 (MX1): > 10 µM | IC50 [3]: 3400 nM | IC50 (RL95-2): > 10000 nM | IC50 (SAOS-2): > 10 µM | IC50 (SCC-25): > 10000 nM | IC50 (SNB-19): > 10000 nM | IC50 (SR): > 10 µM | IC50 (WiDr): > 10000 nM
